Data set [1] in a line: Antimigratory activity against human L3.6PL cells assessed as cell migration inhibition at 1 uM after 48 hrs incubation by wound healing assay in presence of 250 uM aminoguanidine treated 24 hrs prior compound addition. The format is functional.
The subject of another data set is polyamine transporter. Briefly: Selectivity ratio of IC50 for polyamine transporter deficient CHO-MG cells to IC50 for CHO cells by MTS assay. The format is ADME, cell-based, Cricetulus griseus. To be noted: chinese hamster, polyamine transporter deficient CHO-MG cells and CHO cells; read-out: Ratio IC50. Put shortly: (§1)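 CHO and polyamine-transport-deficient CHO-MG* cells pretreated 24 h with 1 mM aminoguanidine, then exposed to compound for 48 h at 37 °C. Triplicate. IC50 taken as 50% growth inhibition. PTS selectivity expressed as the CHO-MG*/CHO IC50 ratio.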
In general terms: Formazan colour is commonly taken as a measure of viable cells.

The next data set concerns CHO-MG. The experiment in a line: Cytotoxicity against polyamine transporter deficient CHO-MG cells assessed as cell growth after 48 hrs incubation by MTS assay in presence of 1 mM aminoguanidine. The format is ADME, cell-based. To be noted: Cricetulus griseus. Put shortly:
as §1

The nature of data set [2]: Antimigratory activity against human L3.6PL cells assessed as cell migration inhibition at 0.6 uM after 48 hrs incubation by wound healing assay in presence of 250 uM aminoguanidine treated 24 hrs prior compound addition. Type of data set: functional.
A short description of data set [3]: Cytotoxicity against human L3.6PL cells assessed as inhibition of cell growth after 48 hrs incubation by MTS assay in presence of 250 uM aminoguanidine treated 24 hrs prior compound addition. As to conditions: for IC50: Homo sapiens, L3.6pl. The format is functional, cell-based. Put shortly: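 L3.6pl cells pretreated 24 h with 250 μM aminoguanidine, then incubated with compound for 48 h at 37 °C. Triplicate. IC50 is the concentration giving 50% growth inhibition and IC5 the concentration giving 5% inhibition, both versus untreated control.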

A further data set relates to CHO. The experiment in a line: Cytotoxicity against CHO cells assessed as cell growth after 48 hrs incubation by MTS assay in presence of 1 mM aminoguanidine. Type of data set: cell-based. To be noted: Cricetulus griseus. The method, boiled down:
as §1

The test system of a further data set is L3.6pl. The experiment in a line: Antimigratory activity against human L3.6PL cells assessed as cell migration inhibition after 48 hrs incubation by wound healing assay in presence of 250 uM aminoguanidine treated 24 hrs prior compound addition. Type of data set: functional, cell-based.
Data set [4] can be described thus: Antimigratory activity against human L3.6PL cells assessed as cell migration inhibition at 2 uM after 48 hrs incubation by wound healing assay in presence of 250 uM aminoguanidine treated 24 hrs prior compound addition. The format is functional.

As a reminder, the IC50 is the concentration at which inhibition is half-maximal.

Take `Cl.NCCCCNCCCCN1CCCCCCCCCCCCCC1`: the “inhibition (INH)” value amounted to 29.6% in data set [1] and 16.7% in data set [2]. The selectivity ratio in the data set with polyamine transporter came out at 1. In addition, the results for the IC50 (in the data set with CHO-MG; in data set [3]; in the data set with CHO) were 4.67 µM, 1800 nM and 4.38 µM, respectively. In data set [3], the IC5 amounted to 1 µM.
On to `Cl.NCCCCNCCCCNCC1CCCCCCCCCCCCCC1`, for which the inhibition entry with L3.6pl is “Dose-dependent effect”. The selectivity ratio with polyamine transporter was 1. Also, the results for the IC50 (with CHO-MG; in data set [3]; with CHO) were 45.5 µM, 48700 nM and 47.8 µM, respectively. Besides, in data set [3], the IC5 was 40 µM.
In the case of `Cl.NCCCNCCCNC1CCCCCCCCCCCCCC1`, the “inhibition (INH)” value in data set [4] turned out to be 32.9%; in data set [2] it was 19.3%. Also, in the data set on polyamine transporter, the selectivity ratio stood at 2.1. Also, the IC50 amounted to 5.95 µM in the data set on CHO-MG, 2800 nM in data set [3] and 2.84 µM in the data set with CHO. The IC5 in data set [3] is 2 µM.
In the case of `Cl.NCCCCNCCCCNC1CCCCCCCCCCCCCC1`, in the data set on polyamine transporter, the selectivity ratio was 1. For the same compound, the IC50 in the data set on CHO-MG is 5.18 µM; in data set [3] it was 2800 nM; in the data set with CHO, 4.53 µM. Further, the IC5 in data set [3] is 2 µM.
